Experimental findings from ChEMBL document CHEMBL4014350, “Alkoxyurea-Based Histone Deacetylase Inhibitors Increase Cisplatin Potency in Chemoresistant Cancer Cell Lines” (J Med Chem, 2017) are described below.

Assay [1] concerns the target T1, Histone deacetylase 1/6 (Homo sapiens) (UniProt Q13547+Q9UBN7). As to the kind of experiment: Inhibition of HDAC1/HDAC6 in human Cal27CisR cells assessed as potentiation of cisplatin-induced cytotoxicity by measuring fold reduction in cisplatin IC50 at 0.5 uM preincubated for 48 hrs followed by cisplatin treatment measured after 72 hrs by MTT assay relative to cisplatin alone. Type of assay: cell-based. In short, it runs like this:
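Cal27CisR cells were pretreated 48 h with 0.5 μM inhibitor, then exposed to increasing cisplatin concentrations for 72 h, with IC50 by MTT. The shift factor is the IC50 of cisplatin alone divided by the IC50 of the combination. Data are mean ± SEM of pooled independent experiments (at least three), each in triplicate, and significance was tested by t test (p < 0.05).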

Assay [2] concerns the target T1, Histone deacetylase 1/6 (Homo sapiens). As to the kind of experiment: Inhibition of HDAC1/HDAC6 in human Cal27CisR cells assessed as potentiation of 5 uM cisplatin-induced cytotoxicity by measuring combination index at 400 uM preincubated for 48 hrs followed by cisplatin treatment measured after 72 hrs by MTT assay. The class given is cell-based. The method in brief: (§1)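 Cal27 and cisplatin-resistant Cal27CisR cells were preincubated with the HDAC inhibitor for 48 h, then given cisplatin in combination. Viability was read by MTT after 72 h. The combination index was computed by the Chou–Talalay method: CI > 1 is antagonism, CI = 1 is additive, and CI < 0.9 is synergism. Points with fraction affected below 0.20 were flagged.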
(Tetrazolium assays rely on reduction of a dye to a coloured formazan, in cell work by metabolically active cells.)

Assay [3] has as its system CAL-27. The assay is described as follows: Potentiation of 5 uM cisplatin-induced cytotoxicity against human CAL27 cells assessed as decrease in cell viability by measuring combination index at 100 uM preincubated for 48 hrs followed by cisplatin treatment measured after 72 hrs by MTT assay. The class given is functional. Particulars: in the assay text read “at 100 nM” for “at 100 uM”. The method in brief: (§2)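 HDAC inhibitor was added 48 h before cisplatin, then cells were exposed to cisplatin for 72 h and viability was read by MTT assay. Combination index was computed by the Chou–Talalay method: CI > 1 is antagonism, CI = 1 additive, CI < 0.9 synergism. Points with fraction affected below 0.20 were flagged.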

In assay [4] the test system is CAL-27. As to the kind of experiment: Potentiation of 0.5 uM cisplatin-induced cytotoxicity against human CAL27 cells assessed as decrease in cell viability by measuring combination index at 400 uM preincubated for 48 hrs followed by cisplatin treatment measured after 72 hrs by MTT assay. Type of assay: functional. Particulars: in the assay text read “at 400 nM” for “at 400 uM”. In short, it runs like this:
as §1

Assay [5] deals with CAL-27. As to the kind of experiment: Induction of apoptosis in human CAL27 cells at 1 uM for 48 hrs by propidium iodide dye-based flow cytometry. Type of assay: functional, cell-based. Background: A flow cytometer gives signals particle by particle.
The test system of assay [6] is CAL-27. The assay is described as follows: Potentiation of 2 uM cisplatin-induced cytotoxicity against human CAL27 cells assessed as decrease in cell viability by measuring combination index at 200 uM preincubated for 48 hrs followed by cisplatin treatment measured after 72 hrs by MTT assay. The class given is functional. The note with it: in the assay text read “at 200 nM” for “at 200 uM”. In short, it runs like this:
as §2

Assay [7] concerns the target T1, Histone deacetylase 1/6 (Homo sapiens). As to the kind of experiment: Inhibition of HDAC1/HDAC6 in human Cal27CisR cells assessed as potentiation of 20 uM cisplatin-induced cytotoxicity by measuring combination index at 400 nM preincubated for 48 hrs followed by cisplatin treatment measured after 72 hrs by MTT assay.
The subject of assay [8] is CAL-27. The assay is described as follows: Potentiation of 2 uM cisplatin-induced cytotoxicity against human CAL27 cells assessed as decrease in cell viability by measuring combination index at 300 uM preincubated for 48 hrs followed by cisplatin treatment measured after 72 hrs by MTT assay. Type of assay: functional. The note with it: in the assay text read “at 300 nM” for “at 300 uM”. In short, it runs like this:
as §2

In assay [9] the target is T1, Histone deacetylase 1/6 (Homo sapiens). The assay is described as follows: Inhibition of HDAC1/HDAC6 in human Cal27CisR cells assessed as potentiation of 5 uM cisplatin-induced cytotoxicity by measuring combination index at 100 nM preincubated for 48 hrs followed by cisplatin treatment measured after 72 hrs by MTT assay.
Assay [10] deals with CAL-27. As to the kind of experiment: Potentiation of 5 uM cisplatin-induced cytotoxicity against human CAL27 cells assessed as decrease in cell viability by measuring combination index at 400 uM preincubated for 48 hrs followed by cisplatin treatment measured after 72 hrs by MTT assay. The class given is functional. The note with it: in the assay text read “at 400 nM” for “at 400 uM”. The method in brief:
as §2

In assay [11] the target is T1, Histone deacetylase 1/6 (Homo sapiens). As to the kind of experiment: Inhibition of HDAC1/HDAC6 in human Cal27CisR cells assessed as potentiation of 10 uM cisplatin-induced cytotoxicity by measuring combination index at 200 uM preincubated for 48 hrs followed by cisplatin treatment measured after 72 hrs by MTT assay. The class given is cell-based. The method in brief: (§3)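 Cal27CisR cells preincubated 48 h with the HDAC inhibitor, then exposed to cisplatin for 72 h. Viability read by MTT. Combination index calculated by the Chou–Talalay method: CI > 1 antagonism, CI = 1 additive, CI < 0.9 synergism. Points with fraction affected below 0.20 are flagged. Values are the mean of three experiments.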

Assay [12] relates to CAL-27. As to the kind of experiment: Potentiation of 1 uM cisplatin-induced cytotoxicity against human CAL27 cells assessed as decrease in cell viability by measuring combination index at 200 uM preincubated for 48 hrs followed by cisplatin treatment measured after 72 hrs by MTT assay. Type of assay: functional. In short, it runs like this:
as §1

For assay [13], the system named is CAL-27. As to the kind of experiment: Potentiation of 0.316 uM cisplatin-induced cytotoxicity against human CAL27 cells assessed as decrease in cell viability by measuring combination index at 500 nM preincubated for 48 hrs followed by cisplatin treatment measured after 72 hrs by MTT assay.
In assay [14] the target is T1, Histone deacetylase 1/6 (Homo sapiens). The assay is described as follows: Inhibition of HDAC1/HDAC6 in human Cal27CisR cells assessed as potentiation of 10 uM cisplatin-induced cytotoxicity by measuring combination index at 400 uM preincubated for 48 hrs followed by cisplatin treatment measured after 72 hrs by MTT assay. The class given is cell-based. In short, it runs like this: as §3

The test system of assay [15] is CAL-27. As to the kind of experiment: Potentiation of 0.316 uM cisplatin-induced cytotoxicity against human CAL27 cells assessed as decrease in cell viability by measuring combination index at 500 uM preincubated for 48 hrs followed by cisplatin treatment measured after 72 hrs by MTT assay. Type of assay: functional. The note with it: in the assay text read “at 500 nM” for “at 500 uM”. The method in brief:
as §1

Assay [16] concerns the target T1, Histone deacetylase 1/6 (Homo sapiens). The assay is described as follows: Inhibition of HDAC1/HDAC6 in human Cal27CisR cells assessed as potentiation of 20 uM cisplatin-induced cytotoxicity by measuring combination index at 1500 nM preincubated for 48 hrs followed by cisplatin treatment measured after 72 hrs by MTT assay.
The target is the same in assay [17]. The assay is described as follows: Inhibition of HDAC1/HDAC6 in human Cal27CisR cells assessed as potentiation of 5 uM cisplatin-induced cytotoxicity by measuring combination index at 1000 uM preincubated for 48 hrs followed by cisplatin treatment measured after 72 hrs by MTT assay. The class given is cell-based. In short, it runs like this: as §1
The subject of assay [18] is CAL-27. The assay is described as follows: Potentiation of cisplatin-induced apoptosis in human CAL27 cells at 1 uM preincubated for 48 hrs followed by cisplatin treatment for 6 hrs measured after 24 hrs by propidium iodide dye-based flow cytometry. Type of assay: functional, cell-based.
In assay [19] the target is T1, Histone deacetylase 1/6 (Homo sapiens). As to the kind of experiment: Inhibition of HDAC1/HDAC6 in human Cal27CisR cells assessed as potentiation of 5 uM cisplatin-induced cytotoxicity by measuring combination index at 2000 uM preincubated for 48 hrs followed by cisplatin treatment measured after 72 hrs by MTT assay. Type of assay: cell-based. In short, it runs like this: as §1

Each structure is given as a SMILES string. Calls of active or inactive are those of the source. No cut-off for these calls is given here.

T1 sequence (Q13547 whole entry, looked up): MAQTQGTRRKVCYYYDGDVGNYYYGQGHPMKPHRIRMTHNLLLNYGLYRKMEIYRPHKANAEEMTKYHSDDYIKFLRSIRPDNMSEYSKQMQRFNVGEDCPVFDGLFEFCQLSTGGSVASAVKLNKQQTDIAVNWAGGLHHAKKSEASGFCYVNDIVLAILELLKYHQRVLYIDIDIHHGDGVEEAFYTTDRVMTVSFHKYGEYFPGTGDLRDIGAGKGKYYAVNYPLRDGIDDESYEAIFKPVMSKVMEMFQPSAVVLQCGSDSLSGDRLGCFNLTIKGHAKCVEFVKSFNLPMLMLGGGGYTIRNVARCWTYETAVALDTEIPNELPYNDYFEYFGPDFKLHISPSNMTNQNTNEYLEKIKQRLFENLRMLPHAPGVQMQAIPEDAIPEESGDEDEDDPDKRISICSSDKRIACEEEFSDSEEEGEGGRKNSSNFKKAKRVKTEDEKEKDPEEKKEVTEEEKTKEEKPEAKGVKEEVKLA
T1 sequence (Q9UBN7 whole entry, looked up): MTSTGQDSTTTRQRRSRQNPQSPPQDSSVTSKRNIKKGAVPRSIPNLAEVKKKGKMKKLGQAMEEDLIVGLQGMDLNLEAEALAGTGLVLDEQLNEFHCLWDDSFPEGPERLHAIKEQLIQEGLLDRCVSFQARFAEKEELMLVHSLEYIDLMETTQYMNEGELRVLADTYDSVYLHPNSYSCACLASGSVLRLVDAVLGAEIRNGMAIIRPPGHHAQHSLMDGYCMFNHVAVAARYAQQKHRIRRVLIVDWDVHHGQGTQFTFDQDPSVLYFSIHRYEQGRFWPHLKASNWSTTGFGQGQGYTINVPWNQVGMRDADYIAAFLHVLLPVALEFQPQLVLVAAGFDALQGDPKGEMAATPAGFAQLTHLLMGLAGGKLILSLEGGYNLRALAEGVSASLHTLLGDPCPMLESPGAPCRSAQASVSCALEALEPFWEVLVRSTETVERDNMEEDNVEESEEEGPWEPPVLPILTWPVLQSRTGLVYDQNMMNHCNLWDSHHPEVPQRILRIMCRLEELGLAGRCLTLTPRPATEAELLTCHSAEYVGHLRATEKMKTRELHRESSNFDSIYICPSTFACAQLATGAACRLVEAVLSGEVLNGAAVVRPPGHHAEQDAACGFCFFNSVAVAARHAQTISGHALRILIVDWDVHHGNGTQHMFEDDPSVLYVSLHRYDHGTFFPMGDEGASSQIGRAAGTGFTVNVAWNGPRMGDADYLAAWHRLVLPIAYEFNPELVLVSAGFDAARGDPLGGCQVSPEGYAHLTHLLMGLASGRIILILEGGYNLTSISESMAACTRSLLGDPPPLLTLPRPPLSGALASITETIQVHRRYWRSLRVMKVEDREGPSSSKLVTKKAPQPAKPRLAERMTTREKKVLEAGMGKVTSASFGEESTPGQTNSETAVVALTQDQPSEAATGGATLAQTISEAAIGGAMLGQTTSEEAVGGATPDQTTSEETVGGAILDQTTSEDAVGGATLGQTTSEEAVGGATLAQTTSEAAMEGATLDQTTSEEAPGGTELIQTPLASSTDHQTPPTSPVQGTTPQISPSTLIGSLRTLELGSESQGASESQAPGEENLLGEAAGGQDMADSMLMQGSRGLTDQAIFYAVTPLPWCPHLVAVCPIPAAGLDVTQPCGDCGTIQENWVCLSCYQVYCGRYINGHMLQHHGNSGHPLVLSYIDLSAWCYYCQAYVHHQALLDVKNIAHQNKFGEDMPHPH

With `COc1cc(NC(=O)NOCCCCCC(=O)NO)c2nccc(C)c2c1`, the fold change (FC) in assay [1] was 8.2. In addition, the CI was 0.56 in assay [2]; 0.5 in assay [3]; 0.91 in assay [4]; 0.39 in assay [6]; 0.28 in assay [7]; 0.31 in [8]. Further, the CI in assay [9] is under 0.2; in assay [10], 0.29; in assay [11] it was 0.48; in [12] it was 0.76; in assay [13], under 0.2; in assay [14], 0.26. In [5], the outcome was inactive.

In the case of `COc1cc(NC(=O)NOCCCCCC(=O)NO)c2nc(OC)cc(C)c2c1`, the fold change (FC) in assay [1] was found to be 11.2. Moreover, the CI in assay [2] came out at 0.19; in [3] it was 0.26; in assay [15], 0.79; in [4], 0.75; in [6], 0.33; in assay [7], 0.16. Moreover, the CI in assay [8] amounted to 0.38; in assay [9], 0.66; in assay [10], 0.36; in [11] it was 0.21; in [12], 0.82; in assay [14], 0.16. Further, in [5], the result was inactive.

Turning to `COc1cc(NC(=O)NOCCCCCC(=O)NO)c2ncccc2c1`, the CI in [15] came out at 0.86; in assay [16], 0.62; in assay [17], 0.43; in assay [19] it was 0.59. For the same compound, the result in assay [18] was Active.
